Laboratory results from ChEMBL document CHEMBL4402603, “Structure-Activity Relationship of SPOP Inhibitors against Kidney Cancer” (J Med Chem, 2020).
Calls of active or inactive are those of the source. The calls are words filed in the database; no cut-off is given here.

Key:
OS-RC-2 [1] = assay: Antiproliferative activity against human OS-RC2 cells assessed as reduction in cell viability at 30 uM incubated for 72 hrs by MTT assay relative to control; format: functional; conditions: OS-RC-2, 72 h
Summary of the method: (§1)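 MTT read-out. Cells seeded at 1,000-2,200/well, grown 12 hr at 37 °C, then compound added for 72 hr. MTT for 4 hr, formazan dissolved in DMSO, absorbance at 490 nm. Untreated-cell OD taken as 100% proliferation; inhibition reported at 30 μM.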

A498 [2] = assay: Antiproliferative activity against human A498 cells assessed as reduction in cell viability at 30 uM incubated for 72 hrs by MTT assay relative to control; format: functional; conditions: A498, 72 h; summary of the method: as §1
[3] = target: Speckle-type POZ protein (Homo sapiens) (UniProt O43791); assay: Binding affinity to recombinant N-terminal GST/His-tagged MATH binding domain SPOP (unknown origin) expressed in Escherichia coli BL21 (DE3) assessed as change in melting temperature at 20 fold compound incubated for 15 mins by nano differential scanning fluorimetry (reference value: -3.8 degreeC)
[4] = target: Speckle-type POZ protein (Homo sapiens) (UniProt O43791); assay: Binding affinity to recombinant N-terminal GST/His-tagged MATH binding domain SPOP (unknown origin) expressed in Escherichia coli BL21 (DE3) assessed as change in melting temperature at 10 fold compound incubated for 15 mins by nano differential scanning fluorimetry (reference value: -1.7 degreeC)
[5] = target: Speckle-type POZ protein (Homo sapiens) (UniProt O43791); assay: Binding affinity to recombinant N-terminal GST/His-tagged SPOP (unknown origin) MATH binding domain expressed in Escherichia coli BL21 (DE3) assessed as change in melting temperature at 1 fold compound by SYPRO Orange dye based differential scanning fluorimetry (reference value: -1.7 degreeC)
[6] = target: Speckle-type POZ protein (Homo sapiens) (UniProt O43791); assay: Binding affinity to recombinant N-terminal GST/His-tagged SPOP (unknown origin) MATH binding domain expressed in Escherichia coli BL21 (DE3) assessed as change in melting temperature at 10 fold compound by SYPRO Orange dye based differential scanning fluorimetry (reference value: -1.7 degreeC)
[7] = target: Speckle-type POZ protein (Homo sapiens) (UniProt O43791); assay: Binding affinity to recombinant N-terminal GST/His-tagged SPOP (unknown origin) MATH binding domain expressed in Escherichia coli BL21 (DE3) assessed as change in melting temperature at 5 fold compound by SYPRO Orange dye based differential scanning fluorimetry (reference value: -1.7 degreeC)
A498 [8] = assay: Antiproliferative activity against human A498 cells assessed as reduction in cell viability incubated for 72 hrs by MTT assay; format: functional, cell-based; conditions: A498, 72 h
Summary of the method: (§2)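 MTT read-out. Cells seeded at 1,000-2,200/well, grown 12 hr at 37 °C before compound, then exposed 72 hr. MTT for 4 hr, formazan dissolved in DMSO, A490 read. Untreated cells = 100% proliferation. IC50 quantitated; mean ± SD, n = 3.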

OS-RC-2 [9] = assay: Antiproliferative activity against human OS-RC2 cells assessed as reduction in cell viability incubated for 72 hrs by MTT assay; format: functional, cell-based; conditions: OS-RC-2, 72 h; summary of the method: as §2
[10] = Solubility of compound in cell culture medium in presence of 0.2 % DMSO; format: physicochemical
Summary of the method: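 Solubility determined in cell culture medium containing 0.2% DMSO.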

A498 [11] = assay: Inhibition of colony formation in human A498 cells at 1 to 5 uM incubated for 12 days by crystal violet dye based assay; format: functional, cell-based
Summary of the method: (§3)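 Cells seeded at 1,000/well, grown 12 days at 37 °C, 5% CO2, medium renewed every 3 days. Fixed with 10% acetic acid/10% methanol for 15 min, stained with 1% crystal violet for 10 min.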

OS-RC-2 [12] = assay: Inhibition of colony formation in human OS-RC2 cells at 1 to 5 uM incubated for 12 days by crystal violet dye based assay; format: functional, cell-based; summary of the method: as §3
[13] = target: Speckle-type POZ protein (Homo sapiens) (UniProt O43791); assay: Inhibition of SPOP signalling in human OS-RC2 cells assessed as accumulation of PTEN at 5 to 15 uM incubated for 12 hrs by Western blot analysis; format: cell-based

Sequence of Speckle-type POZ protein (Homo sapiens) (O43791 whole entry, the tested form may be a part): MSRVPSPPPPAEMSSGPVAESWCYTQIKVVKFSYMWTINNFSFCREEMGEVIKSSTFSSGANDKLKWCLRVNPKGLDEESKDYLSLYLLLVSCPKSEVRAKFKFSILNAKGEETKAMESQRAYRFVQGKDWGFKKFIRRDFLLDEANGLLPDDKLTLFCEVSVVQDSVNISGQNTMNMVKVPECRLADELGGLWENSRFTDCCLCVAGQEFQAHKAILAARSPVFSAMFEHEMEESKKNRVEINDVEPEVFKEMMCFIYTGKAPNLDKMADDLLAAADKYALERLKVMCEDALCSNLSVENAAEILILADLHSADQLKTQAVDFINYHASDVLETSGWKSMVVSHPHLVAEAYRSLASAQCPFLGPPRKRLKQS

Row | Structure (SMILES) | inhibition at 30 µM (OS-RC-2 [1]) | inhibition at 30 µM (A498 [2]) | ΔTm [3] | ΔTm [4] | ΔTm [5] | ΔTm [6] | ΔTm [7] | IC50 (A498 [8]) | IC50 (OS-RC-2 [9]) | solubility [10] | inhibition (A498 [11]) | inhibition (OS-RC-2 [12]) | inhibition [13]
1 | Cc1cccn2c(=O)c3cc(C(=O)NCCN4CCOCC4)c(=N)n(CCc4cccs4)c3nc12 | 82% | 86% | 3.3 °C | 3.1 °C | – | – | – | – | – | – | – | – | –
2 | Cc1cccn2c(=O)c3cc(C(=O)NCCCc4ccccc4)c(=N)n(CCc4cccs4)c3nc12 | 58% | 62% | 2.6 °C | 2.8 °C | – | – | – | – | – | – | – | – | –
3 | Cc1cccn2c(=O)c3cc(C(=O)NCc4cccnc4)c(=N)n(CCCN4CCOCC4)c3nc12 | – | – | 0.2 °C | 0 °C | 0 °C | 0.3 °C | 0.3 °C | > 50 µM | > 50 µM | – | – | – | –
4 | Cc1cccn2c(=O)c3cc(C(=O)NCCCN4CCOCC4)c(=N)n(CCc4ccc(F)cc4)c3nc12 | 88% | 90% | 2.9 °C | 2.5 °C | – | – | 2 °C | 3.1 µM | 6.6 µM | – | – | – | –
5 | Cc1cccn2c(=O)c3cc(C(=O)NCCCN4CCOCC4)c(=N)n(CCc4ccccc4)c3nc12 | 90% | 88% | 4 °C | 2.8 °C | – | – | 3 °C | 2.7 µM | 5.8 µM | 30 to 45 µM | Active | Active | –
6 | Cc1cccn2c(=O)c3cc(C(=O)O)c(=N)n(CCc4ccccc4)c3nc12 | 28% | 13% | 3.7 °C | 2.3 °C | – | – | – | – | – | – | – | – | –
7 | COc1ccc(CCn2c(=N)c(C(=O)NCCCN3CCOCC3)cc3c(=O)n4cccc(C)c4nc32)cc1 | 88% | 90% | 3.6 °C | 2.5 °C | – | – | 2.7 °C | 2.8 µM | 6.5 µM | – | – | – | –
8 | COc1ccc(CCNC(=O)c2cc3c(=O)n4cccc(C)c4nc3n(CCc3cccs3)c2=N)cc1 | 75% | 87% | – | – | – | – | – | 2.8 µM | 4.2 µM | 2.5 to 5 µM | Active | Active | Active
9 | CCOC(=O)c1cc2c(=O)n3cccc(C)c3nc2n(CCc2ccc(Cl)cc2)c1=N | 48% | 42% | 1.6 °C | 0.8 °C | – | – | – | – | – | – | – | – | –
10 | CCCn1c(=N)c(C(=O)NCCCN2CCOCC2)cc2c(=O)n3cccc(C)c3nc21 | 66% | 57% | – | – | – | – | – | 6.4 µM | 5.2 µM | – | – | – | –
11 | CCOC(=O)c1cc2c(=O)n3cccc(C)c3nc2n(-c2ccc(F)cc2)c1=N | 16% | 33% | 1.9 °C | 1.7 °C | – | – | – | – | – | – | – | – | –
12 | Cc1cccn2c(=O)c3cc(C(=O)NCCCN4CCOCC4)c(=N)n(CCc4cccs4)c3nc12 | 82% | 90% | 5.1 °C | 3.2 °C | – | – | – | 2.6 µM | 7.6 µM | – | – | – | Active
13 | Cc1cccn2c(=O)c3cc(C(=O)NCCCN4CCOCC4)c(=N)n(CCc4ccc(Br)cc4)c3nc12 | 96% | 89% | 3.5 °C | 2.3 °C | – | – | 1.3 °C | 3 µM | 5 µM | 5 to 10 µM | Active | Active | –
14 | Cc1cccn2c(=O)c3cc(C(=O)NC4CCCCC4)c(=N)n(CCc4cccs4)c3nc12 | 90% | 90% | 2.7 °C | 2.7 °C | – | – | – | 6.3 µM | 5.9 µM | – | – | – | Active
15 | Cc1cccn2c(=O)c3cc(C(=O)NCCc4ccccc4)c(=N)n(CCc4cccs4)c3nc12 | 52% | 85% | 3.7 °C | 3.5 °C | – | – | – | 5 µM | 24.2 µM | – | – | – | –
16 | Cc1ccc(CCn2c(=N)c(C(=O)NCCCN3CCOCC3)cc3c(=O)n4cccc(C)c4nc32)cc1 | 94% | 91% | 2.1 °C | 1.8 °C | – | – | 2 °C | 2.1 µM | 5.7 µM | – | – | – | –
17 | Cc1cccn2c(=O)c3cc(C(=O)NCCCN4CCOCC4)c(=N)n(CCc4ccc(Cl)cc4)c3nc12 | 97% | 90% | 3.5 °C | 2.4 °C | – | – | – | 2.3 µM | 4 µM | – | – | – | –
18 | CCOC(=O)c1cc2c(=O)n3cccc(C)c3nc2n(CCc2cccs2)c1=N | 49% | 38% | 5.3 °C | 4.9 °C | – | – | – | – | – | – | – | – | –
19 | CCOC(=O)c1cc2c(=O)n3cccc(C)c3nc2n(CCc2ccc(C)cc2)c1=N | 49% | 51% | 1.5 °C | 0.8 °C | – | – | – | – | – | – | – | – | –
20 | Cc1cccn2c(=O)c3cc(C(=O)NCCCN4CCOCC4)c(=N)n(CCCc4ccccc4)c3nc12 | 91% | 90% | – | – | – | – | – | 2.6 µM | 5.1 µM | – | – | – | –
21 | CCN(CC)CCn1c(=N)c(C(=O)NCCCN2CCOCC2)cc2c(=O)n3cccc(C)c3nc21 | 89% | 86% | – | – | – | – | – | 3.5 µM | 3.9 µM | – | – | – | –
22 | Cc1cccn2c(=O)c3cc(C(=O)NCCCN4CCOCC4)c(=N)n(CCc4cccc(F)c4)c3nc12 | 92% | 89% | 5.3 °C | 3.7 °C | – | – | 4 °C | 2.4 µM | 4.6 µM | – | – | – | Active
